Activity calls are given as the source filed them. The calls are words filed in the database; no cut-off is given here.
What was measured:
[1] = The half life at a physiological pH
[2] = The half life at a pH 1.2; details: buffer
[3] = Lethal dose was evaluated after single intraperitoneal injection in mice; format: toxicity, organism-based; details: mouse, in vivo, ip
Procedure, shortened: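 Male CD2F1 mice, 6–8 weeks old, two per dose group, single ip injection. Observed 28 days for lethality and clinical signs of toxicity; approximate LD₅₀ estimated from deaths.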

[4] = Antitumor efficacy evaluated after fractionated dose of 4*100 mg/kg; NE = No effect; format: functional, organism-based
Procedure, shortened: (§1)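 Male CD2F1 mice, six per group, inoculated ip with 10⁶ freshly harvested P388 cells in 0.2 mL phosphate-buffered saline. Test substance given ip either once on day 1 or daily on days 1–4; controls received solvent. Median survival time recorded per group; increase of life span expressed as percentage of control.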

[5] = Antitumor efficacy evaluated after single dose of 316 mg/kg; NE = No effect; format: functional, organism-based; set-up: dose 316 mg/kg; procedure, shortened: as §1
[6] = Antitumor efficacy evaluated after single intraperitoneal dose of 215 mg/kg; NE = No effect; format: functional, organism-based; set-up: dose 215 mg/kg; procedure, shortened: as §1
[7] = Antitumor efficacy evaluated after single intraperitoneal dose of 68.1 mg/kg on consecutive days; NE = No effect; format: functional, organism-based; set-up: dose 68.1 mg/kg; procedure, shortened: as §1

Row | Structure (SMILES) | half-life [1] [days] | half-life [2] [min] | LD50 [3] [mg/kg] | Efficacy [4] | Efficacy [5] | Efficacy [6] | Efficacy [7]
1 | O=P1(N(CCCl)CCCl)NCCCO1 (stereo not given) [CYCLOPHOSPHAMIDE ANHYDROUS] | 6.6 | 2020 | 620 | – | – | – | –
2 | O=P1(O)OCCCNCCN1CCCl | – | – | 1000 | inactive | inactive | – | –
3 | O=P(O)(O)OCCCNCCNCCCl | – | – | 700 | – | – | inactive | inactive
4 | NCCCOP(=O)(O)O | – | – | 1000 | – | – | – | –

Reference: ChEMBL document CHEMBL1127411, “Chemical and biological evaluation of hydrolysis products of cyclophosphamide” (J Med Chem, 1994)
